From ChEMBL document CHEMBL3102831 (Bioorg Med Chem Lett, 2014)
The source made the active and inactive calls. No cut-off for these calls is given here.

Legend:
HCT-116 [1] = assay: Cytotoxicity against human HCT116 cells after 48 hrs by MTT assay; format: functional, cell-based; conditions: HCT-116, 48 h
[2] = Cytotoxicity against human SPCA2 cells after 48 hrs by MTT assay; format: functional, cell-based; conditions: SPCA2, 48 h
CNE = assay: Cytotoxicity against human CNE cells after 48 hrs by MTT assay; format: functional, cell-based
HepG2 = assay: Cytotoxicity against human HepG2 cells after 48 hrs by MTT assay; format: functional, cell-based; conditions: HepG2, 48 h
HUVEC = assay: Cytotoxicity against human HUVEC after 48 hrs by MTT assay; format: cell-based
HeLa = assay: Cytotoxicity against human HeLa cells after 48 hrs by MTT assay; format: functional, cell-based
HCT-116 [3] = assay: Cell cycle arrest in human HCT116 cells assessed as accumulation at G1 phase after 48 hrs using propidium iodide staining by FACS analysis (reference value: 39.08%); format: functional
Method in brief: (§1)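 HCT116 cells exposed 48 h to compound at 3 and 5 µM, with untreated cells as control. Cells were stained with propidium iodide, and DNA content was measured by flow cytometry. Read-out is the percentage of cells in G1, S and G2 phases.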

HCT-116 [4] = assay: Induction of apoptosis in human HCT116 cells assessed as change in mitochondrial membrane potential after 24 hrs by JC-1 staining; format: functional, cell-based
Method in brief: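 HCT116 cells treated 24 h at 3 and 5 µM, with untreated cells as 24 h control. Cells were stained with JC-1 and viewed by fluorescence microscopy. Monomer was excited at 514 nm with emission 515–545 nm (green); J-aggregates were excited at 585 nm with emission 570–600 nm (red). Potential loss is read as a red-to-green shift.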

HCT-116 [5] = assay: Cell cycle arrest in human HCT116 cells assessed as accumulation at S phase after 48 hrs using propidium iodide staining by FACS analysis (reference value: 23.29%); format: functional; method in brief: as §1
DNA [6] = assay: Binding affinity to calf thymus DNA at compound and GelRed ratio 1:1 to 9:1 by fluorescence emission spectra analysis; format: nucleic-acid assay; conditions: Bos taurus
Method in brief: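 Competitive displacement assay. GelRed was pre-incubated with ct-DNA for 30 min at [GelRed]/[DNA] = 1:10, then titrated with compound. Emission was read around 590 nm with 350 nm excitation. Quenching constant Kq was obtained by linear Stern–Volmer fitting.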

HCT-116 [7] = assay: Induction of apoptosis in human HCT116 cells assessed as apoptotic morphology at 3 to 5 uM after 24 hrs by Hoechst […] staining; format: functional, cell-based
Method in brief: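 HCT116 cells were treated with compound at 3 and 5 µM for 24 h, alongside 24 h untreated controls. Cells were stained with Hoechst 33258 and examined by fluorescence microscopy. Bright blue nuclei from chromatin condensation and karyopyknosis were scored as apoptotic, and uniform light blue nuclei as live.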

HCT-116 [8] = assay: Induction of apoptosis in human HCT116 cells assessed as necrotic cells at 3 uM after 24 hrs using annexin V-FITC/propidium iodide by flow cytometry (reference value: 2.8%); format: functional
HCT-116 [9] = assay: Cell cycle arrest in human HCT116 cells assessed as accumulation at S phase at 3 uM after 48 hrs using propidium iodide staining by FACS analysis (reference value: 36.84%); format: functional
HCT-116 [10] = assay: Cell cycle arrest in human HCT116 cells assessed as accumulation at G2 phase at 3 uM after 48 hrs using propidium iodide staining by FACS analysis (reference value: 24.09%); format: functional
HCT-116 [11] = assay: Cell cycle arrest in human HCT116 cells assessed as accumulation at S phase at 5 uM after 48 hrs using propidium iodide staining by FACS analysis (reference value: 36.84%); format: functional
HCT-116 [12] = assay: Induction of apoptosis in human HCT116 cells assessed as viable cells at 5 uM after 24 hrs using annexin V-FITC/propidium iodide by flow cytometry (reference value: 90%); format: functional; conditions: HCT-116, 24 h, read-out: Activity
HCT-116 [13] = assay: Induction of apoptosis in human HCT116 cells assessed as viable cells at 3 uM after 24 hrs using annexin V-FITC/propidium iodide by flow cytometry (reference value: 90%); format: functional; conditions: HCT-116, 24 h, read-out: Activity
DNA [14] = assay: Binding affinity to F32T oligonucleotide DNA assessed as change in melting temperature by FRET assay
HCT-116 [15] = assay: Induction of apoptosis in human HCT116 cells assessed as early apoptotic cells at 5 uM after 24 hrs using annexin V-FITC/propidium iodide by flow cytometry (reference value: 3.9%); format: functional
HCT-116 [16] = assay: Cell cycle arrest in human HCT116 cells assessed as accumulation at G1 phase at 3 uM after 48 hrs using propidium iodide staining by FACS analysis (reference value: 39.08%); format: functional
HCT-116 [17] = assay: Cell cycle arrest in human HCT116 cells assessed as accumulation at G1 phase at 5 uM after 48 hrs using propidium iodide staining by FACS analysis (reference value: 39.08%); format: functional
DNA [18] = assay: Binding affinity to calf thymus DNA at 1.5 x 10^-5 M by circular dichroism analysis; format: nucleic-acid assay; conditions: Bos taurus
Method in brief: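 Circular dichroism spectra recorded on ct-DNA at 1.5 × 10^-4 M, alone and with compound at 1.5 × 10^-5 M. Spectra compared with and without compound.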

DNA [19] = assay: Binding affinity to calf thymus DNA at DNA and compound ratio 1:1 to 6:1 by UV-vis absorption spectra analysis; format: nucleic-acid assay; conditions: Bos taurus
HCT-116 [20] = assay: Induction of apoptosis in human HCT116 cells assessed as late apoptotic cells at 3 uM after 24 hrs using annexin V-FITC/propidium iodide by flow cytometry (reference value: 3.3%); format: functional
HCT-116 [21] = assay: Induction of apoptosis in human HCT116 cells assessed as necrotic cells at 5 uM after 24 hrs using annexin V-FITC/propidium iodide by flow cytometry (reference value: 2.8%); format: functional
HCT-116 [22] = assay: Induction of apoptosis in human HCT116 cells assessed as change in mitochondrial membrane potential at 3 to 5 uM after 24 hrs by JC-1 staining; format: functional, cell-based
Method in brief: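 HCT116 cells were exposed for 24 h at 3 and 5 µM, with untreated 24 h controls, then stained with JC-1. Monomer and J-aggregates were excited at 514 and 585 nm. Emission was collected at 515–545 nm (green) and 570–600 nm (red), and cells were imaged by fluorescence microscopy.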

HCT-116 [23] = assay: Induction of apoptosis in human HCT116 cells assessed as activation of caspase 3 and 8 after 24 hrs by RT-PCR analysis; format: functional, cell-based
HCT-116 [24] = assay: Induction of apoptosis in human HCT116 cells assessed as early apoptotic cells at 3 uM after 24 hrs using annexin V-FITC/propidium iodide by flow cytometry (reference value: 3.9%); format: functional
HCT-116 [25] = assay: Induction of apoptosis in human HCT116 cells assessed as late apoptotic cells at 5 uM after 24 hrs using annexin V-FITC/propidium iodide by flow cytometry (reference value: 3.3%); format: functional
HCT-116 [26] = assay: Cell cycle arrest in human HCT116 cells assessed as accumulation at G2 phase at 5 uM after 48 hrs using propidium iodide staining by FACS analysis (reference value: 24.09%); format: functional

SMILES: CCOP(=O)(OCC)C(NC(=O)c1cc(O)c2c(c1)C(=O)c1cccc(O)c1C2=O)c1cccc(Cl)c1 (stereo not drawn)
- IC50 (HCT-116 [1]): 22.4 µM
- IC50 [2]: 77 µM
- IC50 (CNE): 45.6 µM
- IC50 (HepG2): 72 µM
- IC50 (HUVEC): > 100 µM
- IC50 (HeLa): 73.2 µM

SMILES: CCOP(=O)(OCC)C(NC(=O)c1cc(O)c2c(c1)C(=O)c1cccc(O)c1C2=O)c1ccc(Br)cc1 (stereo not drawn)
- IC50 (HCT-116 [1]): 65.5 µM
- IC50 [2]: 88.2 µM
- IC50 (CNE): 42.5 µM
- IC50 (HepG2): 94.2 µM
- IC50 (HUVEC): > 100 µM
- IC50 (HeLa): 98.2 µM

SMILES: O=c1[nH]cc(F)c(=O)[nH]1 [FLUOROURACIL]
- IC50 (HCT-116 [1]): 5.78 µM
- Activity (HCT-116 [3]): 65.6%
- IC50 [2]: 42.2 µM
- Activity (HCT-116 [4]): Active
- IC50 (CNE): 40.2 µM
- IC50 (HepG2): 30 µM
- IC50 (HUVEC): 56 µM
- IC50 (HeLa): 35.3 µM
- Activity (HCT-116 [5]): 28%

SMILES: CCOP(=O)(OCC)C(NC(=O)c1cc(O)c2c(c1)C(=O)c1cccc(O)c1C2=O)c1ccc(OC)cc1 (stereo not drawn)
- IC50 (HCT-116 [1]): 22.1 µM
- IC50 [2]: 38.9 µM
- IC50 (CNE): 42.9 µM
- IC50 (HepG2): 44.4 µM
- IC50 (HUVEC): > 100 µM
- IC50 (HeLa): 40.1 µM

SMILES: CCOP(=O)(OCC)C(NC(=O)c1cc(O)c2c(c1)C(=O)c1cccc(O)c1C2=O)c1cccc(F)c1 (stereo not drawn)
- IC50 (HCT-116 [1]): 16.7 µM
- IC50 [2]: 55.4 µM
- IC50 (CNE): 49.2 µM
- IC50 (HepG2): 56.8 µM
- IC50 (HUVEC): > 100 µM
- IC50 (HeLa): 64.8 µM

SMILES: CCOP(=O)(OCC)C(NC(=O)c1cc(O)c2c(c1)C(=O)c1cccc(O)c1C2=O)c1ccc(F)cc1 (stereo not drawn)
- IC50 (HCT-116 [1]): 57.8 µM
- IC50 [2]: 24.3 µM
- IC50 (CNE): 34.6 µM
- IC50 (HepG2): 59.4 µM
- IC50 (HUVEC): > 100 µM
- IC50 (HeLa): 95.4 µM

SMILES: CCOP(=O)(OCC)C(NC(=O)c1cc(O)c2c(c1)C(=O)c1cccc(O)c1C2=O)c1cccc(OC)c1 (stereo not drawn)
- IC50 (HCT-116 [1]): 5.32 µM
- Kq (DNA [6]): 1660
- Activity (HCT-116 [7]): Active
- Activity (HCT-116 [8]): 4%
- Activity (HCT-116 [9]): 34.66%
- IC50 [2]: 28.3 µM
- Activity (HCT-116 [10]): 20.09%
- Activity (HCT-116 [11]): 32.44%
- viability at 5 µM (HCT-116 [12]): 57.5%
- viability at 3 µM (HCT-116 [13]): 53%
- ΔTm (DNA [14]): 3.1 °C
- IC50 (CNE): 24.1 µM
- Activity (HCT-116 [15]): 33.5%
- Activity (HCT-116 [16]): 45.26%
- IC50 (HepG2): 22.1 µM
- Activity (HCT-116 [17]): 49.67%
- Activity (DNA [18]): Active
- Kb (DNA [19]): 1.03 ×10⁴ /M
- IC50 (HUVEC): > 100 µM
- Activity (HCT-116 [20]): 10.5%
- Activity (HCT-116 [21]): 2.6%
- Activity (HCT-116 [22]): Active
- IC50 (HeLa): 19.3 µM
- Activity (HCT-116 [23]): Dose-dependent effect
- Activity (HCT-116 [24]): 32.5%
- Activity (HCT-116 [25]): 6.5%
- Activity (HCT-116 [26]): 17.9%

SMILES: CCOP(=O)(OCC)C(NC(=O)c1cc(O)c2c(c1)C(=O)c1cccc(O)c1C2=O)c1ccc(C)cc1 (stereo not drawn)
- IC50 (HCT-116 [1]): 54.3 µM
- IC50 [2]: 74.4 µM
- IC50 (CNE): 79.4 µM
- IC50 (HepG2): 77.9 µM
- IC50 (HUVEC): > 100 µM
- IC50 (HeLa): 89 µM

SMILES: CCOP(=O)(OCC)C(NC(=O)c1cc(O)c2c(c1)C(=O)c1cccc(O)c1C2=O)c1ccccc1Br (stereo not drawn)
- IC50 (HCT-116 [1]): 48.9 µM
- IC50 [2]: 85.5 µM
- IC50 (CNE): 55.7 µM
- IC50 (HepG2): 88.3 µM
- IC50 (HUVEC): > 100 µM
- IC50 (HeLa): 79.6 µM
